Screens (PubChem BioAssay)
Many of the other results were omitted from the sample, so hits are more common in it than they were.
CHOP inh: inhibitors of CHOP promoter induction, primary screen, cell-based, unfolded protein response, luciferase reporter. AID 2732, 2010. CHO-K1 CHOP-promoter luciferase, tunicamycin-induced, 15-18 h. 220,000 compounds, 3.8% hits. inhibition, % at 10 µM;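 active = compounds that reduced the stress-induced luciferase reporter signal by more than about 70% of percent inhibition, limit read from the data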;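 also: 0% = tunicamycin plus vehicle and 100% = wells without tunicamycin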
CHOP UPR activ: activators of apoptotic CHOP UPR arm, primary screen, cell-based, CHO-CHOP luciferase reporter, luminescence, uHTS; 330,000 compounds, 0.34% hits; UPR activation; percent of tunicamycin response over DMSO baseline; activation, % at 10 µM;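 active = at 10 µM dose, activation of 40% or more, normalized to positive control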;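 also: 100% = tunicamycin at 10 µg/mL and 0% = DMSO alone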
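System: CHO CHOP reporter cells. Amount: 500 cells per well. Buffer or medium: F12 medium, 10% FBS. Compound dosing: one dose, 10 µM in 0.5% DMSO. Incubation: 6 h compound exposure at 37 °C after overnight seeding. Technique: Steady-Glo luciferase luminescence. Benchmarks: tunicamycin and DMSO controls.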
Fh CTSL1 inh: Fasciola hepatica cathepsin L1 inhibitors, primary screen, counter-screen for PFM18AAP inhibitor project, biochemical, QFRET, fluorogenic peptide substrate | recombinant F. hepatica cathepsin L1, Z-Leu-Arg-MCA fluorescence | inhibition, % at 5.96 µM | 300,000 compounds, 0.49% hits;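 active = inhibition above the mean of all tested compounds plus 3 SD, set per screening campaign, cut at about 17% in these data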;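 also: 0% = plate median of test compound wells and 100% = 1 µM Z-Phe-Ala-diazomethylketone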
UPR XBP1 act: activators of adaptive XBP1 UPR arm, primary screen, cell-based, CHO-XBP1 luciferase reporter, luminescence, uHTS; IRE1-XBP1 UPR activation; percent of tunicamycin response, DMSO as zero; activation, % at 20 µM; 330,000 compounds, 0.33% hits;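 active = versus positive control, 20 µM dose yields 30% or more activation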;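 also: 100% = tunicamycin at 10 µg/mL and 0% = DMSO only wells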
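Material – CHO cell line with stable XBP1 luciferase reporter · Buffer or medium – F12 plus 10% FBS · Compound – single point, 20 µM final compound, 1% DMSO · Schedule – 16-18 h cell attachment at 37 °C, then 6 h compound exposure · Signal – Steady-Glo luminescence read · Benchmarks – high control tunicamycin 10 µg/mL final, low control DMSO vehicle only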
UCH37 DUB inh: inhibitors of human UCH37 deubiquitinase, primary screen, biochemical, Ub-AMC cleavage, fluorescence | Ubiquitin carboxyl-terminal hydrolase isozyme L5 (Homo sapiens), Q9Y5K5 | purified proteasome/UCH37 | inhibition, % (concentration not given with the values) | 330,000 compounds, 0.33% hits;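 active = mean inhibition over replicate wells above about 20%, limit read from the data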;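 also: 0% = compound-free wells with enzyme and 100% = wells lacking proteasome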
Target sequence (Q9Y5K5 whole entry, looked up): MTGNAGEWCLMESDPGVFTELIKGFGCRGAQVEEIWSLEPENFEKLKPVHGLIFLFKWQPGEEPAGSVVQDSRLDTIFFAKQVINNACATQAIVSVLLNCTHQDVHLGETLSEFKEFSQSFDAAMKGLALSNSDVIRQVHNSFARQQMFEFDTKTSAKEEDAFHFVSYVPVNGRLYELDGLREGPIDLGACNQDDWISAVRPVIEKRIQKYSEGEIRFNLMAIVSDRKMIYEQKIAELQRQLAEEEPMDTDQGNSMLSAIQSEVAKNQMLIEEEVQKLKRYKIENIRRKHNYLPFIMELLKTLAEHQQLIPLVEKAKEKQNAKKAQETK
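Reagent: Ub-AMC substrate; assay system: Proteasome-associated human UCH37 deubiquitinase; controls: no-proteasome and no-compound wells; read-out: % inhibition of Ub-AMC cleavage fluorescence; timing: 30 min preincubation with enzyme, 25 min cleavage at room temperature; signal: AMC fluorescence from Ub-AMC cleavage, excitation 355 nm, emission 460 nm; buffer or medium: Tris-HCl pH 7.4 plus ovalbumin, ATP-MgCl2, DTT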
* hit, by the source's call; i = inactive; x = no result shown; ! = not active in a repeat.

SMILES	CHOP inh	CHOP UPR activ	Fh CTSL1 inh	UPR XBP1 act	UCH37 DUB inh
CC(CCC1CC(C)OC1=O)=NNC(N)=O (stereo unspecified)	x	x	x	x	2.0
Cc1cccc(CN(CC(=O)NN=Cc2cccs2)S(=O)(=O)c2ccc(Cl)cc2)c1	x	x	x	x	3.4
O=C(/C=C/c1ccco1)NC1CCCC1	-11.7	2.1	58.8*	-1.6	3.7
Cc1onc(-c2ccccc2)c1C(=O)NN=Cc1cc(Br)c(Br)o1	x	x	x	x	0.7
COc1ccc(Cl)cc1NC(=O)COC(=O)C1CCCCC1	x	4.4	x	-0.5	-1.9
Cc1nn(C)cc1C=NNC(=O)Cc1ccc([N+](=O)[O-])cc1	x	x	x	x	2.9
COc1ccc(CNC(=O)c2cc(-c3ccncc3)nc3c(C)cc(C)cc23)cc1OC	88.5*	1.5	-0.6	-1.9	-16.0
COc1cc2[nH]c(=O)n(CCC(=O)N3CCN(c4cccc(C)c4C)CC3)c(=O)c2cc1OC	93.1*	0.0	-6.5	2.2	0.0
CCCCC1CCC(C(=O)NCc2ccc3c(c2)OCO3)CC1 (stereo unspecified)	82.5*	-1.3	-2.0	-1.0	-2.8
COc1ccc(NC(=O)CC2C(=O)N(c3ccc(Cl)cc3)C(=S)N2CCc2ccncc2)cc1 (stereo unspecified)	92.6*	1.6	3.0	-2.4	4.9
CC(C)COc1ccc(-c2nn(-c3ccccc3)cc2/C=C2/SC(=S)N(CC(=O)O)C2=O)cc1	x	-0.6	-0.5	-3.8	21.9*
COc1cccc(C(CC(=O)Nc2cccc3ccccc23)NC(=O)c2ccccc2)c1 (stereo unspecified)	84.2*	2.2	14.7	-1.2	4.4
COc1cc(NC(=O)CCc2nnc3ccc(N4CCN(c5cccc(OC)c5)CC4)nn23)cc(OC)c1	x	2.0	66.4*	-2.0	-6.6
COc1ccc(C=NOCC(=O)Nc2ccc3c(c2)OCO3)c(OC)c1	x	x	x	x	3.7
NC(=O)c1ccsc1NC(=O)c1ccc(S(=O)(=O)N2CCCCC2)cc1	34.8	7.0	37.2*	2.4	-63.3
Cc1cccc(OCC(=O)NN=Cc2sc(=O)n(Cc3cccc(C(=O)O)c3)c2Cl)c1	x	x	x	x	8.8
Cc1[nH]c2ccccc2c1C=NNC(N)=S	x	x	x	x	10.7
O=C(CSC1=NNC(c2ccccn2)S1)Nc1ccc(C(F)(F)F)cc1 (stereo unspecified)	73.4*	28.8	-2.5	6.5	9.1
Oc1ccc(Br)cc1-c1nc2cnccn2c1NC1CCCC1	x	-2.1	10.4	-0.6	-31.4
O=C(COc1ccc(Cl)cc1Cl)NN=Cc1ccc[nH]1	x	x	x	x	-0.3
COc1cccc(-c2noc(C(C)n3nc(C)c([N+](=O)[O-])c3C)n2)c1 (stereo unspecified)	21.4	2.0	18.3*	-1.2	0.6
O=c1[nH]cnc2c1sc1nc3c(c(-c4ccc(Cl)cc4)c12)CCC3	85.4*	0.8	0.2	-3.2	0.4
O=C(CCCOc1ccc(Cl)cc1Cl)NN=Cc1ccccc1O	x	x	x	x	-1.0
CSc1nc(N2CCOCC2)c2sccc2n1	10.5	-0.3	0.3	10.7	5.8
Cc1nc(NCc2ccccc2)[nH]c(=O)c1CCC(C)C	75.5*	0.5	0.0	-0.1	4.3
SMILES	CHOP inh	CHOP UPR activ	Fh CTSL1 inh	UPR XBP1 act	UCH37 DUB inh
N/C(=N\NC(=O)c1cccs1)c1cc2ccccc2oc1=O	-0.9	10.0	3.9	1.1	x
Cn1c(O)c(N=Nc2ccccc2)c2ccccc21	x	0.7	-3.5	-2.8	2.2
O=C(NCCNC(=O)c1cc(OCC(F)(F)F)ccc1OCC(F)(F)F)Nc1ccc(OC(F)(F)F)cc1	90.4*	-2.6	8.2	2.1	1.8
Cc1nn(-c2ccccc2)c(C)c1C=Nn1c(-c2ccncc2)n[nH]c1=S	x	x	x	x	2.1
CC1=CC(C)(C)N2C(=O)C3(C(C#N)=C(N)Oc4cc(O)ccc43)c3c(C)c(C)cc1c32 (stereo unspecified)	95.8*	1.3	-0.6	3.9	9.1
CC1C/C(=C\c2cccnc2)C(=O)/C(=C/c2cccnc2)C1 (stereo unspecified)	102.0*	x	-5.5	x	7.7
